Screening results (PubChem BioAssay)
DENV2 CPE: DENV2-induced cell death inhibition. CPE inhibition, % at 9.99 µM. hit rate 1.7% among 350,000. AID 651640. DENV2-infected cells, cytopathic effect rescue, plate reader; in the data active means CPE inhibition above about 20%, passing the limit was not always enough; tested in BHK-21 cells
SIRT5 inh: blocks human SIRT5 desuccinylation of peptide. Purified SirT5, succinyl-peptide AMC, trypsin-coupled fluorescence. hit rate 1.1% among 330,000. inhibition, % at 15 µM; in the data active means inhibition above about 15%
Target sequence (Q9NXA8 whole entry, looked up): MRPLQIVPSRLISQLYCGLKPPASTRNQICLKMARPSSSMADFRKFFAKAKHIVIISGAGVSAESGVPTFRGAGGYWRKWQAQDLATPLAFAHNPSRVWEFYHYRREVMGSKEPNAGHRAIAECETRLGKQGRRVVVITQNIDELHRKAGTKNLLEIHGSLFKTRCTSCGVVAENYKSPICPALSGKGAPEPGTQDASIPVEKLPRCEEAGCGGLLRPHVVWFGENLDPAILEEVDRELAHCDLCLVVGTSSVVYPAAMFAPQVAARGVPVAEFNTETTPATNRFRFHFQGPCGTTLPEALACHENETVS
FGF22 binding: binders of recombinant human FGF22 by thermal shift; Q9HCT0; SYPRO orange fluorescence; percent of sucrose octasulfate shift, DMSO zero; activity (Tm shift, normalised), % at 9.99 µM; hit rate 1.5% among 340,000; AID 651658;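 active means mean Tm shift, scaled 0 neutral to 100 positive control, at about 1.3% or above, every replicate too, limit read from the data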
Target sequence (Q9HCT0 whole entry, looked up): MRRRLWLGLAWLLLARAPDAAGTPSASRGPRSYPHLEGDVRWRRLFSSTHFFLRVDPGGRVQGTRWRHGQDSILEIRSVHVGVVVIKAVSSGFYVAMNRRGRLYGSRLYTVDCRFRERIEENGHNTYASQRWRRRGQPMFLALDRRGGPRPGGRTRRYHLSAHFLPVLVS
FN deposit inh: fibronectin deposition inhibition. inhibition, % at 12.6 µM. AID 743247. AH1F fibroblasts, Alexa488-fibronectin deposition fluorescence, overnight. hit rate 0.086% among 350,000;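 active means mean inhibition across replicates of 30% or more, regardless of how many single replicates reach that level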
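Measured by – fluorescence 485/525 nm · System – AH1F fibroblast monolayer, labelled fibronectin deposition · Amount – 10000 cells per well · Buffer or medium – serum-reduced DMEM (2% serum) · Doses – single dose, pinned · Also added – fluorescent fibronectin at 24 nM final · Schedule – 1 h cell attachment, overnight exposure to compound and label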
ARNT-TACC3 inh: disruptors of human ARNT/TACC3 interaction | inhibition, % at 9.99 µM | hit rate 0.66% among 390,000 | AID 623870 | AlphaScreen His-ARNT PAS-B/GST-TACC3 binding, luminescence; TACC3 fragment carries E629A point mutation;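 active means mean inhibition of replicates at least 50% and at least half of replicates each reaching 50%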
XiGFP reactiv: X-chromosome reactivation activator; XiGFP mouse fibroblasts, % GFP-positive cells imaging, 3 d; cells co-treated with 5-aza-dC sensitizer; scaled so ellipticine positive control = 100%; activation, % at 7.58 µM; hit rate 0.055% among 360,000; AID 743238;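 active means mean normalized replicate activation at least 10% and every replicate at or above 10%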
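Material: XiGFP fibroblasts, SV40-immortalized; Buffer or medium: DMEM containing 5-aza-dC; Compound dosing: single point; Times: 3 days compound exposure.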
Each line names hits and unclear results; the compound was inactive in the other large screens; ! = repeats disagree. An excerpt weighted towards active compounds, which were near 3.8% of everything screened.

Cn1c(O)c(/C=N/NC(=O)c2ccncc2)c(=O)n(C)c1=S	ARNT-TACC3 inh 59.2 (no result: FGF22 binding)
Cn1c(O)c(/C=N/NC(=O)c2ccncc2)c(=O)[nH]c1=S	none (no result: ARNT-TACC3 inh)
O=C1NC(=O)C(Nc2ccc(Cl)c(Cl)c2)C(=O)N1	ARNT-TACC3 inh 24.9 (no result: FN deposit inh)
CCCCCCC(=O)N/N=C/c1c(O)n(CCCC)c(=S)[nH]c1=O	none
O=C(N/N=C/c1c(O)n(-c2ccccc2)c(=S)[nH]c1=O)c1ccccc1	ARNT-TACC3 inh 63.6
O=C(N/N=C/c1c(O)n(C2CC2)c(=S)[nH]c1=O)c1ccccc1O	ARNT-TACC3 inh 59.9 (no result: DENV2 CPE, SIRT5 inh, FGF22 binding)
N#Cc1cccc(-c2ccc([C@H]3[C@H]4CN(C(=O)Cc5ccccc5)CCCCN4[C@H]3CO)cc2)c1	none (no result: FN deposit inh)
COc1ccc(CCn2c(O)c(/C=N/NC(=O)c3ccncc3)c(=O)[nH]c2=O)cc1OC	ARNT-TACC3 inh 76.2
O=C(Nc1ccc(Cl)c(Cl)c1)c1ccco1	none
COc1ccc(/C=C2\C(=O)NC(=S)N(C)C2=O)cc1C	ARNT-TACC3 inh 54.5 (no result: DENV2 CPE, FN deposit inh)
O=C(N/N=C/c1c(O)n(-c2ccccc2)c(=O)[nH]c1=O)c1ccncc1	ARNT-TACC3 inh 71.5 (no result: DENV2 CPE, SIRT5 inh, FGF22 binding)
O=c1[nH]c(=S)n(C2CC2)c(O)c1C=NCc1ccc(F)cc1	none
CC(=O)N1C[C@@H]2N[C@H](C1)C2c1ccccc1 (some centres undefined)	none (no result: DENV2 CPE, SIRT5 inh, FGF22 binding, ARNT-TACC3 inh)
Cc1[nH]c2ccc(O)cc2c1CCN	DENV2 CPE 54.7
Cc1ccc(-n2c(O)c(/C=N/NC(=O)c3ccncc3)c(=O)[nH]c2=O)cc1	none (no result: FN deposit inh, ARNT-TACC3 inh)
COC(=O)[C@H]1[C@H](CO)[C@H]2Cn3c(ccc(-c4ccc(F)cc4)c3=O)[C@@H]1N2C(C)=O	none (no result: FN deposit inh)
O=C(Cc1ccccc1)N1CC2(C1)[C@@H](c1ccccc1)[C@H](CO)N2Cc1cccc(F)c1	none (no result: DENV2 CPE, SIRT5 inh, FGF22 binding, FN deposit inh, ARNT-TACC3 inh)
COC(=O)[C@H]1[C@H](CO)[C@H]2Cn3c(ccc(C4=CCCCC4)c3=O)[C@@H]1N2CC1CCCCC1	none (no result: FGF22 binding, FN deposit inh, ARNT-TACC3 inh)
Cc1ccsc1/C=C1\C(=O)NC(=S)N(C)C1=O	none
Cc1c(P(=S)(c2ccccc2)c2ccccc2)[n+]2ccccc2n1C	DENV2 CPE 73.0!
C/C=C/c1ccc(C2[C@@H]3CN(C(=O)c4cnccn4)C[C@H]2N3)cc1 (some centres undefined)	none (no result: FGF22 binding, ARNT-TACC3 inh)
CCCCn1c(O)c(/C=N/NC(=O)c2ccncc2)c(=O)[nH]c1=S	ARNT-TACC3 inh 60.3
COC(=O)[C@@H]1[C@@H](CO)[C@@H]2Cn3c(ccc(-c4cccnc4)c3=O)[C@H]1N2S(=O)(=O)c1ccccc1C	none (no result: FN deposit inh)
O=C(Cc1ccncc1)N1CCCCN2[C@H](C1)[C@H](c1ccc(C#CC3(O)CCCC3)cc1)[C@@H]2CO	none (no result: FN deposit inh)
C=CCn1c(O)c(/C=N/NC(=O)c2ccncc2)c(=O)[nH]c1=O	ARNT-TACC3 inh 77.8
CC(=NCc1cccnc1)c1c(O)n(-c2ccccc2C)c(=O)[nH]c1=O	SIRT5 inh 27.2 (no result: FN deposit inh, XiGFP reactiv)
O=C(Cc1ccncc1)N1CCCCN2[C@H](C1)[C@@H](c1ccc(C#CC3(O)CCCC3)cc1)[C@@H]2CO	none (no result: FN deposit inh)
C[C@]12CC[C@@H](O)CC1=CCC1C2CC[C@@]2(C)C1C[C@@H](F)[C@H]2O (some centres undefined)	DENV2 CPE 32.7 (no result: SIRT5 inh)
Cc1[nH]c2ccc(OCc3ccccc3)cc2c1CCN	none
O=C(N/N=C/c1c(O)n(Cc2ccccc2)c(=O)[nH]c1=O)c1ccncc1	none (no result: ARNT-TACC3 inh)
COCCn1c(O)c(/C=N/NC(=O)CSC(=S)N2CCCC2)c(=O)[nH]c1=S	ARNT-TACC3 inh 61.0
CCOS(C)(=O)=O	DENV2 CPE 47.7 (no result: SIRT5 inh, FN deposit inh, ARNT-TACC3 inh, XiGFP reactiv)
N#Cc1cccc(-c2ccc([C@@H]3[C@@H](CO)N4CCCCN(C(=O)Cc5ccccc5)C[C@H]34)cc2)c1	none (no result: FN deposit inh)
COc1ccc(CCn2c(O)c(C=Nc3ccc(F)cc3)c(=O)[nH]c2=O)cc1OC	SIRT5 inh 16.0 (no result: ARNT-TACC3 inh)
COC(=O)[C@H]1[C@H](CO)[C@H]2Cn3c(ccc(-c4ccc(F)cc4)c3=O)[C@@H]1N2Cc1ccccc1	none (no result: FN deposit inh)
COCC#Cc1ccc([C@@H]2[C@@H](CO)N3CCCCN(C(=O)Cc4ccccn4)C[C@@H]23)cc1	none (no result: FN deposit inh)
CCCCC(=O)N/N=C/c1c(O)n(CCc2ccc(OC)c(OC)c2)c(=O)[nH]c1=O	none
